Legend:
Assay type in all cases: functional, organism-based
[1] = test system: Influenza A virus; assay: Antiviral activity against influenza A (A/Washington/10/2008 (H1N1)) virus after 30 mins by NA-star substrate based chemiluminescent assay; settings: 0.5 h
How it was run: (§1)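 Titrated virus in NA-Star buffer (26 mM MES, 4 mM CaCl2, pH 6.0) was preincubated with ten half-log inhibitor dilutions (0.03–1,000 nM final) for 30 min at 37°C, then with substrate for 30 min at room temperature. Accelerator solution was added and luminescence read for 0.1 s. IC50 came from a Vmax·[1−x/(K+x)] fit, mean of ≥3 experiments.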

[2] = test system: Influenza A virus; assay: Antiviral activity against influenza A (A/North Carolina/02/2009 (H1N1)) virus after 30 mins by NA-star substrate based chemiluminescent assay; settings: 0.5 h; how it was run: as §1
[3] = test system: Influenza A virus; assay: Antiviral activity against influenza A (A/New York/18/2009 (H1N1)) virus after 30 mins by NA-star substrate based chemiluminescent assay; settings: 0.5 h; how it was run: as §1
[4] = test system: Influenza A virus; assay: Antiviral activity against influenza A (A/Washington/29/2009 (H1N1)) virus after 30 mins by NA-star substrate based chemiluminescent assay; settings: 0.5 h; how it was run: as §1
[5] = test system: Influenza A virus; assay: Antiviral activity against influenza A (A/Singapore/91/2009 (H1N1)) virus after 30 mins by NA-star substrate based chemiluminescent assay; settings: 0.5 h; how it was run: as §1
[6] = test system: Influenza A virus; assay: Antiviral activity against influenza A (A/Washington/10/2008 (H1N1)) virus after 30 mins by MUNANA substrate based fluorometric assay; settings: 0.5 h
How it was run: (§2)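 Fluorometric NA inhibition with MUNANA (100 μM final). Titrated virus in NA-Star buffer (26 mM MES, 4 mM CaCl2, pH 6.0) was preincubated with ten half-log inhibitor dilutions (0.03–1,000 nM final) for 30 min at 37°C, then with substrate for 30 min at 37°C. The reaction was stopped with 0.1 M glycine in 25% ethanol, pH 10.7, and 4-methylumbelliferone was read at ex 365/em 450 nm. IC50 came from a Vmax·[1−x/(K+x)] fit, mean of ≥3 experiments.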

[7] = test system: Influenza A virus; assay: Antiviral activity against influenza A (A/North Carolina/02/2009 (H1N1)) virus after 30 mins by MUNANA substrate based fluorometric assay; settings: 0.5 h; how it was run: as §2
[8] = test system: Influenza A virus; assay: Antiviral activity against influenza A (A/New York/18/2009 (H1N1)) virus after 30 mins by MUNANA substrate based fluorometric assay; settings: 0.5 h; how it was run: as §2
[9] = test system: Influenza A virus; assay: Antiviral activity against influenza A (A/Washington/29/2009 (H1N1)) virus after 30 mins by MUNANA substrate based fluorometric assay; settings: 0.5 h; how it was run: as §2
[10] = test system: Influenza A virus; assay: Antiviral activity against influenza A (A/Singapore/91/2009 (H1N1)) virus after 30 mins by MUNANA substrate based fluorometric assay; settings: 0.5 h; how it was run: as §2
[11] = test system: Influenza A virus; assay: Antiviral activity against influenza A (A/Washington/10/2008 (H1N1)) virus after 16 to 18 hrs by fetuin substrate based colorimetric assay
How it was run: (§3)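 Colorimetric NA inhibition with fetuin substrate. Virus was diluted in NA-Star buffer (26 mM MES, 4 mM CaCl2, pH 6.0) to give OD549 of 0.4–0.8 after 18 h. It was preincubated with ten half-log inhibitor dilutions (0.03–1,000 nM final) for 1 h at 37°C, then with fetuin (5.5 mg/ml final) for 16–18 h at 37°C. Released sialic acid was read at 549 nm after periodate/TBA reaction and butanol extraction. IC50 came from a Vmax·[1−x/(K+x)] fit, mean of ≥2 experiments.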

[12] = test system: Influenza A virus; assay: Antiviral activity against influenza A (A/North Carolina/02/2009 (H1N1)) virus after 16 to 18 hrs by fetuin substrate based colorimetric assay; how it was run: as §3
[13] = test system: Influenza A virus; assay: Antiviral activity against influenza A (A/New York/18/2009 (H1N1)) virus after 16 to 18 hrs by fetuin substrate based colorimetric assay; how it was run: as §3
[14] = test system: Influenza A virus; assay: Antiviral activity against influenza A (A/Washington/29/2009 (H1N1)) virus after 16 to 18 hrs by fetuin substrate based colorimetric assay; how it was run: as §3
[15] = test system: Influenza A virus; assay: Antiviral activity against influenza A (A/Singapore/91/2009 (H1N1)) virus after 16 to 18 hrs by fetuin substrate based colorimetric assay; how it was run: as §3

SMILES: C/C=C\[C@@H]1C[C@H](C(=O)O)N[C@H]1[C@@H](NC(C)=O)[C@](C)(CCC)OC
- IC50 [1]: 0.16 nM
- IC50 [2]: 0.18 nM
- IC50 [3]: 0.43 nM
- IC50 [4]: 0.35 nM
- IC50 [5]: 0.27 nM
- IC50 [6]: 0.51 nM
- IC50 [7]: 0.51 nM
- IC50 [8]: 0.74 nM
- IC50 [9]: 0.53 nM
- IC50 [10]: 0.46 nM
- IC50 [11]: 1.03 nM
- IC50 [12]: 0.75 nM
- IC50 [13]: 0.9 nM
- IC50 [14]: 1.31 nM
- IC50 [15]: 1.4 nM

SMILES: CO[C@@H]([C@@H]1OC(C(=O)O)=C[C@H](NC(=N)N)[C@H]1NC(C)=O)[C@H](O)CO [LANINAMIVIR]
- IC50 [1]: 0.14 nM
- IC50 [3]: 0.49 nM
- IC50 [4]: 0.49 nM
- IC50 [5]: 0.3 nM
- IC50 [6]: 0.53 nM
- IC50 [7]: 0.61 nM
- IC50 [8]: 0.96 nM
- IC50 [9]: 0.74 nM
- IC50 [10]: 0.51 nM
- IC50 [11]: 0.79 nM
- IC50 [12]: 0.86 nM
- IC50 [13]: 0.74 nM
- IC50 [14]: 1.57 nM
- IC50 [15]: 0.9 nM

SMILES: CCC(CC)[C@H](NC(C)=O)[C@@H]1[C@H](O)[C@@H](C(=O)O)C[C@H]1NC(=N)N [PERAMIVIR ANHYDROUS]
- IC50 [1]: 0.11 nM
- IC50 [2]: 0.08 nM
- IC50 [3]: 0.12 nM
- IC50 [4]: 0.14 nM
- IC50 [5]: 0.11 nM
- IC50 [6]: 0.18 nM
- IC50 [7]: 0.19 nM
- IC50 [8]: 0.32 nM
- IC50 [9]: 0.2 nM
- IC50 [10]: 0.14 nM
- IC50 [11]: 0.75 nM
- IC50 [12]: 0.7 nM
- IC50 [13]: 0.41 nM
- IC50 [14]: 0.49 nM
- IC50 [15]: 0.55 nM

Reference: ChEMBL document CHEMBL1649328, “Assessment of pandemic and seasonal influenza A (H1N1) virus susceptibility to neuraminidase inhibitors in three enzyme activity inhibition assays” (Antimicrob Agents Chemother, 2010)
